TAAR1 ag: agonists of human TAAR1; activation, % at 3 µM; AID 624467; CHO RD-HGA16 TAAR1, Fluo-8 calcium fluorescence; vehicle wells 0%, saturating PEA agonist 100%; 0.99% of 360,000 active;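 active means activation above the mean activation of all test compounds in the run plus 3 SD, cut at about 38% in these data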
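Test system: RD-HGA16 (CHO) cells co-expressing Gα16 and hTAAR1; dosing: one-point dosing at 3 µM (nominal); timing: 17-24 h seeding, 75 min 37 °C dye, 30 min RT; signal: kinetic Fluo-8 calcium fluorescence; read-out basis: % activation relative to PEA EC100 response; controls: DMSO and PEA EC100; replicates: n 1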
CHRM1 PAM: potentiates human M1 receptor response to acetylcholine. P11229. CHO-K1 hM1, Fluo-8 calcium fluorescence, ACh EC20; 0% = ACh EC20, 100% = maximal ACh. activation, % at 3 µM. 0.088% of 360,000 active; in the data active means activation above about 19%, passing the limit was not always enough
Target sequence (P11229 whole entry, looked up): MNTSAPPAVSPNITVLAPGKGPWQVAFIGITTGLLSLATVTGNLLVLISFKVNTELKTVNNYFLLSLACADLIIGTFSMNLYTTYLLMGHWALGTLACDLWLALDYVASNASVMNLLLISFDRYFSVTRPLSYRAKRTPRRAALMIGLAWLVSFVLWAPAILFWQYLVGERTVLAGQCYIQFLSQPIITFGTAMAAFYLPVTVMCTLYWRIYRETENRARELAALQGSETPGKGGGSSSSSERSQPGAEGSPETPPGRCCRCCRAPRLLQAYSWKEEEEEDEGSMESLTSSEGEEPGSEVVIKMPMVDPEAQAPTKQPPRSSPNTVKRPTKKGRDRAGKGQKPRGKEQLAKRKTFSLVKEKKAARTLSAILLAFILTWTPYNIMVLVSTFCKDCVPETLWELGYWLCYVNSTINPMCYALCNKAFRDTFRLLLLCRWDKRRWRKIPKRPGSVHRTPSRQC
TAAR1 antagonist: antagonists of human TAAR1; CHO RD-HGA16 TAAR1, Fluo-8 calcium fluorescence, antagonist; inhibition, % at 3 µM; 1.5% of 360,000 active; AID 624466;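 active means inhibition above a per-plate cutoff, the mean inhibition of test compounds on that plate plus 3 SD, cut at about 49% in these data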;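 further: 0% = DMSO plus EC80 beta-PEA response and 100% = DMSO alone without agonist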
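Material: RD-HGA16 CHO cells with stable hTAAR1 and Gα16; Dosing: single nominal final test compound concentration of 3 µM; Schedule: seeding 17-24 h prior, 75-min 37 °C, 30-min RT dye loading; Detection: kinetic Fluo-8 calcium fluorescence measurement; Measure: % inhibition from peak post-agonist over basal fluorescence ratio; Benchmarks: vehicle and agonist controls.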
M1 antag: blocks human M1 muscarinic receptor. P11229. CHO-K1 hM1, Fluo-8 calcium fluorescence, ACh EC80 antagonist. inhibition, % at 3 µM. 1.3% of 360,000 active;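 active means percent inhibition above its own plate's cutoff, namely the mean of that plate's compound wells plus 3 SD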;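 further: peak over basal fluorescence ratio during 140 s after agonist addition; 0% = ACh EC80 plus DMSO and 100% = DMSO alone without agonist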
CHRM1 agonist: human M1 muscarinic receptor agonism. P11229. CHO-K1 hM1, Fluo-8 calcium fluorescence, agonist mode; 0% DMSO, 100% acetylcholine EC100. activation, % at 3 µM. 0.33% of 360,000 active. AID 588814;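 active means activation above the run's mean compound activation plus 3 SD, cut at about 16% in these data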;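 further: peak over basal fluorescence ratio within a 140 s kinetic read after compound addition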
Numbers without * were called inactive; nt = not tested or not shown. Compounds with a hit are over-represented: about 3.4% of the library has one in this group of screens.

SMILES | TAAR1 ag | CHRM1 PAM | TAAR1 antagonist | M1 antag | CHRM1 agonist
Nc1c(C(=O)NCC2CCCO2)c2nc3ccccc3nc2n1-c1ccccc1 (stereo unspecified) | 26.7 | -15.7 | 49.6* | 28.4* | 2.9
COc1ccc(-c2csc(NC(=O)Cc3ccccc3F)n2)cc1OC | 10.2 | -14.6 | 34.3 | 9.1 | -2.7
Cc1nn(C)cc1CN1CCCC(C(=O)c2ccc(-c3ccccc3)c(F)c2)C1 (stereo unspecified) | 7.3 | -26.4 | 4.1 | 51.5* | -9.3
O=c1c(Cl)c(N2CCNCC2)cnn1C12CC3CC(CC(C3)C1)C2 | 0.2 | -21.4 | -23.4 | 34.7* | -7.7
COc1ccc(NC(=O)c2cc(-c3cc(F)ccc3OC(C)C)n[nH]2)c(C)c1 | 45.3* | -22.5 | 85.6* | 23.0 | -3.0
COC(=O)c1ccc2nc(-c3ccc(C)cc3)c(CC(C)(C)C)n2c1 | -1.7 | nt | -19.9 | nt | nt
Nc1ncnc2c1ncn2[C@@H]1O[C@H](COP(=O)(O)OP(=O)(O)OP(=O)(O)O)[C@@H](O)[C@H]1O | 15.4 | 4.4 | -1.8 | -27.4 | 52.9*
CC(=C1SC(=S)NC1=O)c1ccc(Cl)c(O)c1 | 1.2 | nt | 11.6 | nt | nt
Cc1ccc(NC(=O)C2CCN(S(=O)(=O)c3ccc4c(c3)NC(=O)C(C)S4)CC2)cc1C (stereo unspecified) | 0.9 | -12.4 | 49.9* | 36.0 | -0.4
Cc1cccc(N2CCN(C(=O)C3CCN(S(=O)(=O)c4cccc5nsnc45)CC3)CC2C)c1 (stereo unspecified) | 20.9 | -16.1 | 59.7* | 25.3* | 4.0
CC1=C(C(=O)Nc2ccccc2)C(c2ccco2)C(C#N)=C(SCC(=O)Nc2cccc(C)c2C)N1 (stereo unspecified) | 7.3 | 5.3 | 24.2 | -1.8 | -0.1
O=C1CCCN1CCCNCC(=O)N1c2ccccc2Sc2ccccc21 | 9.6 | -24.0 | -0.5 | 76.5* | -6.5
CN(CC(=O)Nc1cccc(S(=O)(=O)N2CCCC2)c1)CC(=O)Nc1ccc(Cl)c(C(F)(F)F)c1 | 26.0 | -5.1 | 31.4 | 26.3* | -1.4
COc1ccc(C)cc1N(CC(=O)NCCSCc1ccco1)S(=O)(=O)c1ccc(C)cc1 | 3.7 | -6.6 | 45.1 | 11.0 | -5.6
CCOC(=O)C1CCCN(Cc2c(C(=O)N3CCCCC3)nc3c(C)cccn23)C1 (stereo unspecified) | 7.3 | 4.0 | 12.5 | -5.3 | 9.5
CCCc1cc2c(O)ccc(O)c2c(=O)o1 | -0.8 | nt | -11.5 | nt | nt
Cc1ccc(C(C(=O)NCc2ccc(F)cc2)N(CCCO)C(=O)C2COc3ccccc3O2)o1 (stereo unspecified) | 16.0 | -11.3 | 51.8* | 8.6 | -2.8
COc1ccc2c(c1)C=C(CN1CCC(CO)(CCc3ccccc3)CC1)CO2 | 9.5 | -33.8 | 6.8 | 19.2 | -15.3
CCc1cccc(C)c1NC(=O)c1cc(-c2ccncc2)nc2ccccc12 | 9.1 | 13.2 | 49.2* | 2.5 | 3.6
O=C(Nc1ccccc1)OC[C@@H]1CSCCS(=O)(=O)N1 | 1.4 | nt | 5.0 | nt | nt
CCc1ccc(-c2nc(CSCC(=O)N3CCN(c4ccccn4)CC3)c(C)o2)cc1 | 10.4 | -9.7 | 45.7 | 14.1 | -0.4
COC(=O)CC#C[C@@H](C)[C@H](NS(=O)(=O)c1ccc(C)cc1)C(C)(C)C | 1.0 | nt | -10.0 | nt | nt
Cc1cc(O)cc(=O)n1-c1cc(F)c(F)c(F)c1 | 1.3 | nt | -10.6 | nt | nt
CC1(C(=O)NCc2cccc3ccccc23)CCN1C(=O)Cc1ccc(-c2ccccc2)cc1 (stereo unspecified) | 3.9 | 8.6 | 48.6* | -6.4 | 6.3
CCc1nc2ccc(C(=O)NCc3ccccc3OC)cn2c1N(C)Cc1ccc(OC)cc1 | -2.7 | -14.2 | 50.5* | 8.2 | -8.2
SMILES | TAAR1 ag | CHRM1 PAM | TAAR1 antagonist | M1 antag | CHRM1 agonist
O=C(CCc1nc2ccccc2c(=O)[nH]1)Nc1nnc(SCc2ccccc2F)s1 | 0.8 | -26.8 | -8.4 | 48.6* | -8.4
CC(C)(C)c1ccccc1OCCN1CCCC1 | 1.9 | -21.7 | -12.3 | 42.6* | -8.8
Cc1ccccc1NC(=O)c1cc(-c2ccco2)nc2ccccc12 | 6.9 | 19.0 | 59.8* | -6.3 | 2.3
CCCC1/C(=N/O)CC(c2ccccc2)NC1c1ccccc1 (stereo unspecified) | 17.9 | -20.4 | 57.4* | 23.9 | -5.4
CCOC1=C2CN(S(=O)(=O)c3ccc(C)cc3)C(c3cccc(Cl)c3)CC2NC(c2ccccc2)C1 (stereo unspecified) | 0.7 | nt | -52.0 | nt | nt
COCc1cc(N2CCN(C(=O)OC(C)(C)C)C[C@@H]2C)ccc1Br | 1.6 | nt | 39.0 | nt | nt
NC(=O)c1ncn([C@@H]2O[C@H](C(=O)N3CCCN(Cc4ccccc4F)CC3)[C@@H](O)[C@H]2O)n1 | 2.4 | nt | -21.6 | nt | nt
COc1cccc(C(=O)N2CCC[C@H]2C(=O)N2CCC[C@H]2C(=O)N[C@H](C)c2ccccc2)c1 | 2.2 | nt | -4.9 | nt | nt
C[N+](C)(C)C/C=C1/COCO1 | 12.5 | -17.1 | -19.7 | 96.2* | 90.6*
CS(=O)(=O)c1ccc2nc(NC(=O)Nc3ccc(Cl)c(Cl)c3)sc2c1 | 7.1 | 6.2 | 4.3 | -6.0 | -1.5
COc1ccccc1C(CNC(=O)COc1ccccc1C)N1CCCC1 (stereo unspecified) | 0.7 | -26.7 | -7.9 | 58.8* | -7.8
CCOC(=O)C1(C)CCN1C(=O)c1ccc(OC)c(OC)c1 (stereo unspecified) | 0.6 | 7.6 | -2.5 | -10.4 | -3.3
CCOC(=O)C1CCN(S(=O)(=O)c2cn(C)c(=O)n(C)c2=O)CC1 | -0.7 | -22.1 | 13.1 | 32.1* | -10.1
Cc1cc(/C=C(\C#N)c2nc3ccccc3[nH]2)c(C)n1C | 1.8 | 8.9 | -11.9 | -7.5 | -7.8
Nc1[nH]c(C(=O)c2ccccc2)c(-c2ccc3c(c2)OCO3)c1C(=O)NCCc1c[nH]c2ccccc12 | 6.0 | nt | 15.5 | nt | nt
COc1ccc(-c2cc(-c3ccccc3O)[nH]n2)cc1OC | 2.8 | -8.3 | 1.9 | 31.3* | -3.5
CC1Nc2ncnc(N3CCc4ccccc4C3)c2N(Cc2ccccc2)C1=O (stereo unspecified) | 38.6* | 1.4 | -10.5 | -5.7 | -10.2
COC(=O)C1=C(C)N(Cc2ccccc2C(F)(F)F)C(=NCc2cc(OC)c(OC)c(OC)c2)NC1c1cccc(C(F)(F)F)c1 (stereo unspecified) | 7.3 | nt | -11.7 | nt | nt
O=C1CC(c2ccc(O)c(O)c2)Oc2cc(O)cc(O)c21 (stereo unspecified) | 1.4 | 14.9 | 10.8 | -10.7 | 1.9
CN(C)CCOc1ccccc1C(C)(C)C | 1.9 | -20.0 | -16.8 | 57.4* | -6.2
CCOC(=O)C1CCCN(C(=O)Cc2c(C(=O)O)[nH]c3ccccc23)C1 (stereo unspecified) | 39.5* | -28.5 | 31.8 | 63.8* | 73.3*
C[C@@H]1CN([C@H](C)CO)C(=O)Cc2cc(NS(=O)(=O)c3cn(C)cn3)ccc2O[C@H]1CN(C)S(=O)(=O)c1ccc(Cl)cc1 | 0.6 | 2.5 | -3.4 | -9.9 | -8.6
CCCCNc1ncnc2c1cnn2Cc1ccc(Cl)cc1 | 2.8 | -5.8 | 9.6 | 8.6 | 8.3
CC(C)CCOc1ccc(Cl)cc1CN1CCOCC1 | 39.4* | -2.8 | 45.2 | -2.3 | -2.4

Screening data: PubChem, The Scripps Research Institute Molecular Screening Center
